The record followed here is ChEMBL document CHEMBL1123027, “Synthesis and biological activity of 5-thiobredinin and certain related 5-substituted imidazole-4-carboxamide ribonucleosides” (J Med Chem, 1985).

Some results are limits rather than exact numbers.

For data set [1], the system named is Human respirovirus 3. The data set can be described thus: In vitro antiviral activity was tested against parainfluenza type 3 (para3) virus. In kind it is functional, para influenza virus. The note with it: read-out: ED50 (the source's name).
Data set [2] concerns Vero. Kind of data set: Maximum tolerated concentration (MTC) was evaluated in vero cells. Format: functional, Chlorocebus sabaeus. A digest of the protocol:
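Confluent, uninfected Vero monolayers were given compound in seven 0.5-log steps, final 5 × 10⁻⁶ to 5 × 10⁻³ M, one well per concentration, for 72 h at 37 °C in 5% CO2. Wells were checked by microscope for changes in morphology or monolayer density (lysis, rounding, detachment). The MTC is the lowest concentration giving visible cytotoxicity.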

The subject of data set [3] is Rift Valley fever virus. Kind of data set: In vitro antiviral activity was tested against rift valley fever virus(RVF) virus. In kind it is functional. The conditions noted are these: read-out: ED50 (the source's name).
In data set [4] the test system is Human alphaherpesvirus 2. The data set can be described thus: In vitro antiviral activity was tested against herpes simplex type 2 (HSV-2). In kind it is functional. The note with it: read-out: ED50 (the source's name). A digest of the protocol:
(§1)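 Vero cell monolayers, grown 24 h at 37 °C in 5% CO2 to confluency, were infected with HSV-2 (strain 333) at 100 TCID50 per well. After 30-min adsorption at 37 °C, compound was added in seven 0.5-log steps, final 5 × 10⁻⁶ to 5 × 10⁻³ M, in duplicate wells. After 72 h at 37 °C, the ED50 was taken as 50% inhibition of viral CPE versus untreated controls.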

Data set [5] deals with Venezuelan equine encephalitis virus. Kind of data set: In vitro antiviral activity was tested against venezuelan equine encephalomyelitis (VEE) virus. In kind it is functional. The note with it: read-out: ED50 (the source's name).
In data set [6] the test system is Vaccinia virus. Kind of data set: In vitro antiviral activity was tested against vaccinia virus(VV). In kind it is functional. The conditions noted are these: Orthopoxvirus vaccinia; read-out: ED50 (the source's name).
Data set [7] relates to Rift Valley fever virus. Kind of data set: (§2) Therapeutic index against Rift valley fever virus. The conditions noted are these: in vivo, read-out: Therapeutic index. Format: organism-based.
Data set [8] concerns Mus musculus. The data set can be described thus: The maximum tolerated dose was evaluated in mice and expressed in terms of mg/kg of body weight. Format: functional.
In data set [9] the test system is Human respirovirus 3. Kind of data set: In vitro antiviral activity was tested against parainfluenza virus type 3 (para3) virus. In kind it is functional, para influenza virus. The note with it: read-out: ED50 (the source's name).
Data set [10] deals with Mus musculus. Kind of data set: The maximum tolerated dose was evaluated in mice expressed in terms of mg/kg of body weight. In kind it is functional.
Data set [11] concerns Human alphaherpesvirus 2. Kind of data set: In vitro antiviral activity was tested against herpes simplex virus type 2 (HSV-2). Format: functional. The note with it: read-out: ED50 (the source's name). The essentials: as §1
The test system of data set [12] is Vaccinia virus. The data set can be described thus: In vitro antiviral activity was tested against vaccinia virus(VV) virus. Format: functional. The note with it: Orthopoxvirus vaccinia; read-out: ED50 (the source's name).
Data set [13] relates to Human alphaherpesvirus 2. Kind of data set: In vitro antiviral activity was tested against herpes simplex type 2 (HSV-2) virus. Format: functional. The note with it: read-out: ED50 (the source's name).
Data set [14] concerns Venezuelan equine encephalomyelitis virus (VEE). The data set can be described thus: Therapeutic index against Venezuelan equine encephalomyelitis virus (VEE). The note with it: Venezuelan equine encephalitis virus; read-out: Therapeutic index.
Data set [15] relates to Mus musculus. Kind of data set: The maximum tolerated dose was evaluated in mice and is expressed as mg/kg of body weight. Format: functional.
In data set [16] the test system is Human respirovirus 3. The data set can be described thus: In vitro against parainfluenza type 3 (para3) virus. Format: functional, para influenza virus. The note with it: read-out: ED50 (the source's name).
The subject of data set [17] is Venezuelan equine encephalomyelitis virus (VEE). Kind of data set: Therapeutic index against Venezuelan equine encephalomyelitis virus. In kind it is organism-based. The conditions noted are these: venezuelan equine encephalitis virus, in vivo; read-out: Therapeutic index.
Data set [18] concerns Mus musculus. Kind of data set: The maximum tolerated dose was evaluated in mice (mg/kg of body weight). Format: functional.
For data set [19], the system named is Rift Valley fever virus. The data set is described as §2. The conditions noted are these: read-out: Therapeutic index.

In the case of `NC(=O)c1ncn(C2O[C@H](CO)[C@@H](O)[C@H]2O)c1S` (stereo partly drawn), the EC50 in data set [1] was 5000 µM; in [3], greater than 2000 µM; in [4] it was greater than 5000 µM; in [5], greater than 2000 µM; in data set [6], 3800 µM. Moreover, the MTC was greater than 5 mM in data set [2] and greater than 110 mg/kg in data set [8]. In addition, the selectivity ratio in data set [7] is 1.1.
In the case of `CCSc1c(C(N)=O)ncn1C1O[C@H](CO)[C@@H](O)[C@H]1O` (stereo partly drawn), the figures for the MTC in [2] and in data set [10] were greater than 5 mM and greater than 121 mg/kg, respectively. In addition, the EC50 in data set [3] is greater than 2000 µM; in [9], greater than 5000 µM; in data set [5] it was greater than 2000 µM; in data set [11] it was greater than 5000 µM; in data set [12], 2600 µM. In addition, the selectivity ratio in data set [7] is 1.4.
For `CCS(=O)(=O)c1c(C(N)=O)ncn1C1O[C@H](CO)[C@@H](O)[C@H]1O` (stereo partly drawn), the EC50 in data set [1] was greater than 5000 µM; in data set [3], greater than 2000 µM; in data set [4] it was greater than 5000 µM; in [5], greater than 2000 µM; in data set [6], 3500 µM. The MTC was greater than 5 mM in [2] and greater than 134 mg/kg in [8]. In addition, in data set [7], the selectivity ratio is 1.21.
For `Cc1c(C(N)=O)ncn1C1O[C@H](CO)[C@@H](O)[C@H]1O` (stereo partly drawn), the EC50 in [1] was 500 µM; in data set [3] it was 1800 µM; in data set [13], 4000 µM; in data set [12] it was 1400 µM. Besides, the MTC in data set [2] was 1.6 mM.
Turning to `NC(=O)c1ncn(C2O[C@H](CO)[C@@H](O)[C@H]2O)c1SCc1ccccc1` (stereo partly drawn), the EC50 in data set [1] was 4400 µM; in data set [3] it was 1000 µM; in data set [4], greater than 5000 µM; in data set [5], 1000 µM; in data set [12], 230 µM. The figures for the MTC in data set [2] and in data set [8] were greater than 5 mM and greater than 146 mg/kg, respectively. The selectivity ratio in [7] came to 1.9.
Consider `CSc1c(C(N)=O)ncn1C1O[C@H](CO)[C@@H](O)[C@H]1O` (stereo partly drawn), for which the EC50 was 730 µM in data set [1]; 1800 µM in data set [3]; greater than 1700 µM in data set [5]; 4100 µM in [11]; 280 µM in [12]. Moreover, the values for the selectivity ratio in data set [14] and in data set [7] were 0.9 and 1.2, respectively. For the same molecule, the figures for the MTC in [2] and in [15] were 1.6 mM and greater than 100 mg/kg, respectively.
Regarding `CS(=O)(=O)c1c(C(N)=O)ncn1C1O[C@H](CO)[C@@H](O)[C@H]1O` (stereo partly drawn), the MTC is greater than 5 mM in data set [2] and greater than 400 mg/kg in data set [8]. For the same molecule, the EC50 in data set [3] was 8.7 µM; in data set [16] it was greater than 5000 µM; in data set [5] it was 650 µM; in [13], 5000 µM; in [6] it was greater than 5000 µM. In addition, the selectivity ratio in data set [17] is 1.4; in [7] it was 2.8.
In data set [18], `NC(=O)c1ncn([C@@H]2O[C@H](CO)[C@@H](O)[C@H]2O)n1` [RIBAVIRIN] yielded an MTC greater than 100 mg/kg. Further, the values for the selectivity ratio in [19] and in data set [17] were 4 and 1.5, respectively.
